Reference: ChEMBL document CHEMBL3588831, “Synthesis and in Vivo Evaluation of [123I]Melanin-Targeted Agents” (J Med Chem, 2015)

Key:
Mus musculus [1] = experiment: Biodistribution in large gastrointestinal tract of C57BL/6J mouse bearing mouse B16F0 cells at 0.37 to 1.85 MBq, iv after 24 hrs by gamma counting method; assay type: ADME, organism-based, Large intestine; details: in vivo
How it was run: (§1)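 Female C57BL/6J mice (5−6 weeks), s.c. inoculated on left flank with 3 × 10^5 B16F0 cells in Ca2+/Mg2+-free PBS, used 11 days later (tumors 2−12 mm). Radiotracer given via tail vein in 100 μL (~0.37 MBq for 1−24 h, 1.85 MBq for 48 h). Organs dissected, weighed, γ-counted, decay corrected. Expressed as % ID/g against injected-dose dilutions. Mean ± SEM, n = 5.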

[2] = Ratio of AUC in tumor to skin of C57BL/6J mouse bearing mouse B16F0 cells at 0.37 to 1.85 MBq, iv by gamma counting method; assay type: ADME, organism-based; details: in vivo
How it was run: (§2)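 Biodistribution in B16F0-bearing C57BL/6J mice given i.v. tail-vein tracer (~0.37 MBq for 1–24 h, 1.85 MBq for 48 h). Sacrifice at 1, 3, 6, 16, 24 and 48 h, then organs dissected, weighed and γ-counted as decay-corrected % ID/g. Tumor AUC divided by each organ AUC; mean of ratios ± SEM, n = 5.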

Kidney [3] = experiment: Biodistribution in kidney of C57BL/6J mouse bearing mouse B16F0 cells at 0.37 to 1.85 MBq, iv after 3 hrs by gamma counting method; assay type: ADME, organism-based; details: in vivo; how it was run: as §1
Plasma = experiment: Stability in plasma of C57BL/6J mouse bearing mouse B16F0 cells assessed as drug degradation at 0.37 to 1.85 MBq, iv after 24 hrs by radio-HPLC and radio-TLC method; assay type: ADME, organism-based; details: in vivo, in the assay text read “20 MBq” for “0.37 to 1.85 MBq”
How it was run: (§3)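 Tumor-bearing C57BL/6J mice were sampled 3 and 24 h after i.v. tracer. Tissue was sonicated in CH3CN/water (3:2) with cold iodo standard and KI, then centrifuged. Urine was diluted and spiked; plasma was spiked, with CH3CN precipitation for TLC. Intact fraction came from silica radio-TLC (spot matching standard Rf) and radio-HPLC with precolumn/C18 column switching.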

Mus musculus [4] = experiment: Biodistribution in small gastrointestinal tract of C57BL/6J mouse bearing mouse B16F0 cells at 0.37 to 1.85 MBq, iv after 48 hrs by gamma counting method; assay type: ADME, organism-based; details: in vivo; how it was run: as §1
Mus musculus [5] = experiment: Biodistribution in large gastrointestinal tract of C57BL/6J mouse bearing mouse B16F0 cells at 0.37 to 1.85 MBq, iv after 16 hrs by gamma counting method; assay type: ADME, organism-based, Large intestine; details: in vivo; how it was run: as §1
[6] = Ratio of AUC in tumor to thyroid gland of C57BL/6J mouse bearing mouse B16F0 cells at 0.37 to 1.85 MBq, iv by gamma counting method; assay type: ADME, organism-based; details: in vivo; how it was run: as §2
Mus musculus [7] = experiment: Biodistribution in eyes of C57BL/6J mouse bearing mouse B16F0 cells at 0.37 to 1.85 MBq, iv after 3 hrs by gamma counting method; assay type: ADME, organism-based, Eye; details: in vivo; how it was run: as §1
Mus musculus [8] = experiment: Biodistribution in thyroid gland of C57BL/6J mouse bearing mouse B16F0 cells at 0.37 to 1.85 MBq, iv after 24 hrs by gamma counting method; assay type: ADME, organism-based; details: in vivo; how it was run: as §1
Mus musculus [9] = experiment: Biodistribution in tumor of C57BL/6J mouse bearing mouse B16F0 cells at 0.37 to 1.85 MBq, iv after 48 hrs by gamma counting method; assay type: ADME, organism-based; details: in vivo; how it was run: as §1
Mus musculus [10] = experiment: Biodistribution in small gastrointestinal tract of C57BL/6J mouse bearing mouse B16F0 cells at 0.37 to 1.85 MBq, iv after 1 hr by gamma counting method; assay type: ADME, organism-based, Small intestine; details: in vivo; how it was run: as §1
[11] = Ratio of AUC in tumor to gastrointestinal tract of C57BL/6J mouse bearing mouse B16F0 cells at 0.37 to 1.85 MBq, iv by gamma counting method; assay type: ADME, organism-based; details: in vivo; how it was run: as §2
Spleen [12] = experiment: Biodistribution in spleen of C57BL/6J mouse bearing mouse B16F0 cells at 0.37 to 1.85 MBq, iv after 3 hrs by gamma counting method; assay type: ADME, organism-based; details: in vivo; how it was run: as §1
Mus musculus [13] = experiment: Biodistribution in large gastrointestinal tract of C57BL/6J mouse bearing mouse B16F0 cells at 0.37 to 1.85 MBq, iv after 3 hrs by gamma counting method; assay type: ADME, organism-based, Large intestine; details: in vivo; how it was run: as §1
[14] = Stability in eyes of C57BL/6J mouse bearing mouse B16F0 cells assessed as intact parent compound level at 0.37 to 1.85 MBq, iv after 24 hrs by radio-HPLC and radio-TLC method; assay type: ADME, organism-based, Eye; details: in the assay text read “20 MBq” for “0.37 to 1.85 MBq”, read-out: Stability; how it was run: as §3
Mus musculus [15] = experiment: Biodistribution in thyroid gland of C57BL/6J mouse bearing mouse B16F0 cells at 0.37 to 1.85 MBq, iv after 6 hrs by gamma counting method; assay type: ADME, organism-based; details: in vivo; how it was run: as §1
Mus musculus [16] = experiment: Biodistribution in small gastrointestinal tract of C57BL/6J mouse bearing mouse B16F0 cells at 0.37 to 1.85 MBq, iv after 24 hrs by gamma counting method; assay type: ADME, organism-based, Small intestine; details: in vivo; how it was run: as §1
Spleen [17] = experiment: Biodistribution in spleen of C57BL/6J mouse bearing mouse B16F0 cells at 0.37 to 1.85 MBq, iv after 6 hrs by gamma counting method; assay type: ADME, organism-based; details: in vivo; how it was run: as §1
Mus musculus [18] = experiment: Biodistribution in small gastrointestinal tract of C57BL/6J mouse bearing mouse B16F0 cells at 0.37 to 1.85 MBq, iv after 6 hrs by gamma counting method; assay type: ADME, organism-based, Small intestine; details: in vivo; how it was run: as §1
Mus musculus [19] = experiment: Biodistribution in large gastrointestinal tract of C57BL/6J mouse bearing mouse B16F0 cells at 0.37 to 1.85 MBq, iv after 48 hrs by gamma counting method; assay type: ADME, organism-based; details: in vivo; how it was run: as §1
[20] = Stability in urine of C57BL/6J mouse bearing mouse B16F0 cells assessed as drug degradation at 0.37 to 1.85 MBq, iv after 24 hrs by radio-HPLC and radio-TLC method; assay type: ADME, organism-based; details: in vivo, in the assay text read “20 MBq” for “0.37 to 1.85 MBq”; how it was run: as §3
Liver [21] = experiment: Biodistribution in liver of C57BL/6J mouse bearing mouse B16F0 cells at 0.37 to 1.85 MBq, iv after 24 hrs by gamma counting method; assay type: ADME, organism-based; details: in vivo; how it was run: as §1
Liver [22] = experiment: Biodistribution in liver of C57BL/6J mouse bearing mouse B16F0 cells at 0.37 to 1.85 MBq, iv after 1 hr by gamma counting method; assay type: ADME, organism-based; details: in vivo; how it was run: as §1
Liver [23] = experiment: Biodistribution in liver of C57BL/6J mouse bearing mouse B16F0 cells at 0.37 to 1.85 MBq, iv after 16 hrs by gamma counting method; assay type: ADME, organism-based; details: in vivo; how it was run: as §1
[24] = Retention time of the compound by HPLC method; assay type: physicochemical
Spleen [25] = experiment: Biodistribution in spleen of C57BL/6J mouse bearing mouse B16F0 cells at 0.37 to 1.85 MBq, iv after 1 hr by gamma counting method; assay type: ADME, organism-based; details: in vivo; how it was run: as §1
Mus musculus [26] = experiment: Biodistribution in eyes of C57BL/6J mouse bearing mouse B16F0 cells at 0.37 to 1.85 MBq, iv after 16 hrs by gamma counting method; assay type: ADME, organism-based, Eye; details: in vivo; how it was run: as §1
Liver [27] = experiment: Biodistribution in liver of C57BL/6J mouse bearing mouse B16F0 cells at 0.37 to 1.85 MBq, iv after 3 hrs by gamma counting method; assay type: ADME, organism-based; details: in vivo; how it was run: as §1
Kidney [28] = experiment: Biodistribution in kidney of C57BL/6J mouse bearing mouse B16F0 cells at 0.37 to 1.85 MBq, iv after 6 hrs by gamma counting method; assay type: ADME, organism-based; details: in vivo; how it was run: as §1
Mus musculus [29] = experiment: Biodistribution in eyes of C57BL/6J mouse bearing mouse B16F0 cells at 0.37 to 1.85 MBq, iv after 24 hrs by gamma counting method; assay type: ADME, organism-based, Eye; details: in vivo; how it was run: as §1

Row | Drug uptake (Mus musculus [1]) | Ratio [2] | Drug uptake (Kidney [3]) | Stability (Plasma) | Drug uptake (Mus musculus [4]) | Drug uptake (Mus musculus [5]) | Ratio [6] | Drug uptake (Mus musculus [7]) | Drug uptake (Mus musculus [8]) | Drug uptake (Mus musculus [9]) | Drug uptake (Mus musculus [10]) | Ratio [11] | Drug uptake (Spleen [12]) | Drug uptake (Mus musculus [13]) | remaining at 24 h [14] | Drug uptake (Mus musculus [15]) | Drug uptake (Mus musculus [16]) | Drug uptake (Spleen [17]) | Drug uptake (Mus musculus [18]) | Drug uptake (Mus musculus [19]) | other results | SMILES
1 | 1 % ID/g | 23.1 | 8.4 % ID/g | Unstable | 0.1 % ID/g | 1.4 % ID/g | 6 | 18.5 % ID/g | 1 % ID/g | 5 % ID/g | 21.4 % ID/g | 2.9 | 0.5 % ID/g | 21.4 % ID/g | 80% | 2.8 % ID/g | 0.3 % ID/g | 0.4 % ID/g | 2.6 % ID/g | 0.1 % ID/g | Stability [20]: Unstable; Drug uptake (Liver [21]): 0.4 % ID/g; Drug uptake (Liver [22]): 12.3 % ID/g; Drug uptake (Liver [23]): 0.7 % ID/g; Retention_time [24]: 16.7 min; Drug uptake (Spleen [25]): 0.2 % ID/g; Drug uptake (Mus musculus [26]): 22.1 % ID/g; Drug uptake (Liver [27]): 5.6 % ID/g; Drug uptake (Kidney [28]): 4.1 % ID/g; Drug uptake (Mus musculus [29]): 18.4 % ID/g | O=C(CN1Cc2ccccc2C1=O)N1C[C@H]2CN(Cc3ccc([123I])cc3)C[C@H]2C1
2 | 1.7 % ID/g | 40.9 | 9 % ID/g | Unstable | 0.1 % ID/g | 2.3 % ID/g | 7.2 | 56.4 % ID/g | 2 % ID/g | 5.6 % ID/g | 45.6 % ID/g | 1.8 | 2 % ID/g | 59.6 % ID/g | 35% | 2.7 % ID/g | 0.8 % ID/g | 1 % ID/g | 11.5 % ID/g | 0.2 % ID/g | Stability [20]: Unstable; Drug uptake (Liver [21]): 0.8 % ID/g; Drug uptake (Liver [22]): 19.5 % ID/g; Drug uptake (Liver [23]): 0.9 % ID/g; Retention_time [24]: 16.6 min; Drug uptake (Spleen [25]): 3.5 % ID/g; Drug uptake (Mus musculus [26]): 28.6 % ID/g; Drug uptake (Liver [27]): 13.2 % ID/g; Drug uptake (Kidney [28]): 10 % ID/g; Drug uptake (Mus musculus [29]): 30.8 % ID/g | O=C(c1ccc2c(n1)NCCC2)N1CCN(Cc2ccc([123I])cc2)CC1
3 | 1.4 % ID/g | 45.3 | 6.2 % ID/g | Unstable | 0.2 % ID/g | 1.8 % ID/g | 5 | 36 % ID/g | 2.9 % ID/g | 13.1 % ID/g | 14.4 % ID/g | 5.5 | 2.3 % ID/g | 11.9 % ID/g | 35% | 3.5 % ID/g | 0.9 % ID/g | 2.1 % ID/g | 6.1 % ID/g | 0.3 % ID/g | Stability [20]: Unstable; Drug uptake (Liver [21]): 1.8 % ID/g; Drug uptake (Liver [22]): 15.9 % ID/g; Drug uptake (Liver [23]): 2.4 % ID/g; Retention_time [24]: 12.2 min; Drug uptake (Spleen [25]): 2.6 % ID/g; Drug uptake (Mus musculus [26]): 32.9 % ID/g; Drug uptake (Liver [27]): 13.4 % ID/g; Drug uptake (Kidney [28]): 5.2 % ID/g; Drug uptake (Mus musculus [29]): 35.1 % ID/g | O=C(c1ccc2cccnc2n1)N1CCN(Cc2ccc([123I])cc2)CC1
4 | 8 % ID/g | 24.4 | 7.4 % ID/g | Unstable | 0.3 % ID/g | 8.1 % ID/g | 5.8 | 20.8 % ID/g | 2.6 % ID/g | 13.2 % ID/g | 11.9 % ID/g | 3 | 7.6 % ID/g | 10.9 % ID/g | 80% | 3.1 % ID/g | 3.8 % ID/g | 3.6 % ID/g | 9.8 % ID/g | 0.6 % ID/g | Stability [20]: Unstable; Drug uptake (Liver [21]): 7.8 % ID/g; Drug uptake (Liver [22]): 41.8 % ID/g; Drug uptake (Liver [23]): 7.1 % ID/g; Retention_time [24]: 14.8 min; Drug uptake (Spleen [25]): 9.6 % ID/g; Drug uptake (Mus musculus [26]): 40.4 % ID/g; Drug uptake (Liver [27]): 38.8 % ID/g; Drug uptake (Kidney [28]): 5 % ID/g; Drug uptake (Mus musculus [29]): 41.4 % ID/g | O=C(CN1Cc2ccccc2C1=O)NC1CCN(Cc2ccc([123I])cc2)CC1
